Measurements as given in PMC3085808 (Nutrition Research and Practice, 2011).

Tests used:
[1] = target: T1, angiotensin I-converting enzyme (ACE) (Oryctolagus cuniculus, UniProt P12822); experiment: ACE inhibition pattern by Lineweaver-Burk plots; format: biochemical; conditions: substrate HHL
T1 sequence (P12822 34-1310): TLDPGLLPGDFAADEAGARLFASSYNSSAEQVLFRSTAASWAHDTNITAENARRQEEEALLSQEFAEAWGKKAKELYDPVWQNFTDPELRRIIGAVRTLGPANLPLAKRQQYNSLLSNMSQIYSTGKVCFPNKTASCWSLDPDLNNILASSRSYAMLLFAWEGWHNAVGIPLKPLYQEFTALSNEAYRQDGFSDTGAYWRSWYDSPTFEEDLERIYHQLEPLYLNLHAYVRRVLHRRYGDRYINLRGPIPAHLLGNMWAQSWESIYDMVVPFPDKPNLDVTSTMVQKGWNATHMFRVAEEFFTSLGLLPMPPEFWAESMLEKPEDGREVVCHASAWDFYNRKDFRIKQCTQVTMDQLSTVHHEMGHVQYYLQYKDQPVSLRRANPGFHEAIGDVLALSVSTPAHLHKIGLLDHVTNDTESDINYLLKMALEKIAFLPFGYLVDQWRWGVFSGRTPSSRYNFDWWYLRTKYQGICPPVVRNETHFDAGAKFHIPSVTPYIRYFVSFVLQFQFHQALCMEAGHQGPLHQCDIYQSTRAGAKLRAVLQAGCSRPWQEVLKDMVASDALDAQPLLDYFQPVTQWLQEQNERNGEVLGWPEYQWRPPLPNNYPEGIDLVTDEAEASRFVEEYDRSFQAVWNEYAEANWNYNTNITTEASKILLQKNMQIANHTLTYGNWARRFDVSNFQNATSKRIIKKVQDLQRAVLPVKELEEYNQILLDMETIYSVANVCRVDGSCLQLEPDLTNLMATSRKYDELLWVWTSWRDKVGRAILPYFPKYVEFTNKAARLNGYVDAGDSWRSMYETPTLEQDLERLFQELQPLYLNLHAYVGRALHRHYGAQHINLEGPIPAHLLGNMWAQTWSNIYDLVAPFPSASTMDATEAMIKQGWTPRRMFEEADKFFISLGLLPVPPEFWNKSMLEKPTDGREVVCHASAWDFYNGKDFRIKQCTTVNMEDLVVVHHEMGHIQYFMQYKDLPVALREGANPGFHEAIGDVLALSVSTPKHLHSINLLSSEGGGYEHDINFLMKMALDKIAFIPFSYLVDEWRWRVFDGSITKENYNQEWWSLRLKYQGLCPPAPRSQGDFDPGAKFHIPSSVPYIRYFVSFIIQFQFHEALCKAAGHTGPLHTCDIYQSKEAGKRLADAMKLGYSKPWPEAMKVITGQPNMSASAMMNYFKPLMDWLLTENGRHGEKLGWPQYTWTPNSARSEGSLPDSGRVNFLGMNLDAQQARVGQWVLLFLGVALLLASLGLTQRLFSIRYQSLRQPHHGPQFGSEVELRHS
Outline: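 ACE kept constant while test compound (in 0.1% DMSO) and HHL substrate were both varied. Enzyme and compound were pre-incubated 10 min at 37℃, then HHL in 50 mM sodium borate with 500 mM NaCl, pH 8.3, was added for 60 min at 37℃. Stopped with 1 M HCl; hippuric acid extracted into ethyl acetate, dried, redissolved in water, A228. 0.1% DMSO control. Lineweaver-Burk plots, mean ± SD of three determinations.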

EAhy926 cells [2] = experiment: Nitric oxide; format: cell-based, human; conditions: 24 h, P < 0.05
Outline: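 EAhy926 cells at 1.5 × 10^5 cells/well were treated 24 h with a range of test compound concentrations in 0.1% DMSO, with 0.1% DMSO as control. Supernatant nitrite: supernatant mixed 1:1 with Griess reagent (0.1% N-(1-naphthyl)-ethylenediamine, 1% sulfanilamide in 5% phosphoric acid), 10 min at room temperature, A550 against a sodium nitrite standard curve. Mean ± SD of three determinations; one-way ANOVA with Duncan's test, P < 0.05.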

EAhy926 cells [3] = experiment: Cell viability, MTT assay; format: cell-based, human
Outline: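 EAhy926 cells grown in DMEM with 10% heat-inactivated calf serum, penicillin and streptomycin at 37℃, 5% CO2. Seeded at 1.0 × 10^5 cells/ml, held 16 h, then exposed 24 h to a range of test compound concentrations in 0.1% DMSO. MTT (2 mg/ml stock) added for 4 h; formazan dissolved in DMSO, A540. Viability as % of 0.1% DMSO control; mean ± SD of three determinations.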

[4] = system: glycosidases from the viscera of the turban shell Turbo cornutus; conditions: cited from earlier work

Q: Which ACE inhibition mode [1] does the source give for `Oc1cc(O)cc(Oc2c(O)cc(O)c3c2Oc2c(O)cc(Oc4c(O)cc(Oc5c(O)cc(O)c6c5Oc5c(O)cc(O)cc5O6)cc4O)cc2O3)c1` [Dieckol, dieckol] here?
A: non-competitive inhibitor

Q: What about the “Concentrations with inducible effect on the production of NO” value (EAhy926 cells [2]) of the same compound?
A: higher than 0.27 mM

Q: What about the Cytotoxic effect (EAhy926 cells [3]) of the same compound?
A: no cytotoxic effect

Q: What about the “Survival rate of cells” value (EAhy926 cells [3]; 24 h, all of the concentrations used) of the same compound?
A: higher than 95%

Q: And the Glycosidase inhibition mode [4]?
A: non-competitive inhibitor
